{
  "source": "ChEMBL document CHEMBL1125489",
  "about": "“Antitumor agents. 134. New shiraiachrome-A- and calphostin-C-related perylene derivatives as cytotoxic and antiviral agents and inhibitors of protein kinase C” (1992)",
  "key": {"[1]": {"target": "T1, Protein kinase C (PKC) (Homo sapiens) (UniProt O94806+P41743+P17252+P05129+Q05655+P05771+Q05513+Q02156+P24723+Q15139+Q04759)", "experiment": "Inhibition of protein kinase C(PKC)", "type": "protein assay", "outline": "(§1)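 Compound added in DMSO, with DMSO-only controls. Reaction started with PKC (1 μg/mL) and stopped with ice-cold TCA plus BSA. Precipitate collected on GF/C filters and counted by β scintillation.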"}, "Vero [2]": {"test_system": "Vero", "experiment": "Antiviral activity against HSV-2 in vero cells", "type": "functional", "conditions": "Chlorocebus sabaeus, read-out: ED50", "outline": "(§2)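 Confluent Vero cells infected at 3 PFU/cell with HSV-1 (Kos) or HSV-2 (333) in RPMI-1640 with 2% FCS. Drugs added during inoculation as two-fold serial dilutions (final 100, 50, 25, 12.5 μg/mL). Cytopathic effect scored by microscopy after 24 h.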"}, "Vero [3]": {"test_system": "Vero", "experiment": "Antiviral activity against HSV-1 in vero cells", "type": "functional", "conditions": "Chlorocebus sabaeus, read-out: ED50", "outline": "as §2"}, "[4]": {"experiment": "Cytotoxic concentration against RPMI-7951 tumor cells.", "type": "functional", "conditions": "Homo sapiens, read-out: ED50 (the source's name)", "outline": "(§3)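 Tumor cells exposed 3 days to drug at 0.1, 1 and 10 μg/mL. ED50 is the concentration giving 50% reduction in cell number, estimated from the degree of inhibition at these three concentrations.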"}, "[5]": {"target": "T1, Protein kinase C (PKC) (Homo sapiens)", "experiment": "Inhibition of protein kinase C(PKC), maximal conc 40 uM", "type": "protein assay", "outline": "as §1"}, "KB 3-1": {"test_system": "KB 3-1", "experiment": "Cytotoxic concentration against KB tumor cells.", "type": "functional", "conditions": "Homo sapiens, KB 3-1, read-out: ED50", "outline": "as §3"}, "[6]": {"target": "Protein kinase C, PKC; classical/novel (Homo sapiens) (UniProt O94806+P17252+P05129+Q05655+P05771+Q02156+P24723+Q15139+Q04759)", "experiment": "Inhibition of protein kinase C(PKC), inhibition of phorbol binding by 80-100% at 38 uM", "type": "protein assay"}, "P388": {"test_system": "P388", "experiment": "Cytotoxic concentration against P388 tumor cells.", "type": "functional", "conditions": "Mus musculus, read-out: ED50 (the source's name)", "outline": "as §3"}, "[7]": {"experiment": "Cytotoxic concentration against TE-671 tumor cells.", "type": "functional", "conditions": "Homo sapiens, read-out: ED50 (the source's name)", "outline": "as §3"}, "HCT-8": {"test_system": "HCT-8", "experiment": "Cytotoxic concentration against HCT-8 tumor cells.", "type": "functional", "conditions": "Homo sapiens, read-out: ED50 (the source's name)", "outline": "as §3"}, "A549 [8]": {"test_system": "A549", "experiment": "Cytotoxic concentration against A-549 tumor cells.", "type": "functional", "conditions": "Homo sapiens, read-out: ED50 (the source's name)", "outline": "as §3"}, "A549 [9]": {"test_system": "A549", "experiment": "Cytotoxic concentration against A-549 tumor cells; Inactive at 10 ug/mL.", "type": "functional, cell-based", "conditions": "Homo sapiens", "outline": "as §3"}},
  "note": "Where “and” joins values, the source holds several entries; their conditions need not be identical. Identical values can stand only once. Calls of active or inactive are those of the source. No cut-off for these calls is given here.",
  "data": [
    {"smiles": "O=c1cc(S(=O)(=O)[O-])c2c3c(S(=O)(=O)[O-])cc(O)c4c(=O)cc(S(=O)(=O)[O-])c(c5c(S(=O)(=O)[O-])cc(O)c1c52)c43.[Na+].[Na+].[Na+].[Na+]", "values": [
      {"measurement": "PKC", "setting": "[1]", "result": "200 µM and > 218 µM"},
      {"measurement": "EC50", "setting": "Vero [2]", "result": 10, "unit": "µg/mL"},
      {"measurement": "EC50", "setting": "Vero [3]", "result": 2, "unit": "µg/mL"}
    ]},
    {"smiles": "O=c1ccc2c3ccc(O)c4c(=O)ccc(c5ccc(O)c1c52)c43", "values": [
      {"measurement": "PKC", "setting": "[1]", "result": "> 218", "unit": "µM"}
    ]},
    {"smiles": "CC(=O)Oc1ccc2c3ccc(OC(C)=O)c4c(=O)cc(OC(C)=O)c(c5c(OC(C)=O)cc(=O)c1c25)c43", "values": [
      {"measurement": "PKC", "setting": "[1]", "result": "> 218", "unit": "µM"}
    ]},
    {"smiles": "O=C(/C=C/c1ccccc1)Oc1cc2c3cc(OC(=O)/C=C/c4ccccc4)c(=O)c4cccc(c5cccc(c1=O)c52)c43", "values": [
      {"measurement": "EC50", "setting": "[4]", "result": 5.5, "unit": "µg/mL"},
      {"measurement": "PKC", "setting": "[5]", "result": "> 40", "unit": "µM"},
      {"measurement": "EC50", "setting": "KB 3-1", "result": 5.5, "unit": "µg/mL"}
    ]},
    {"smiles": "CC(=O)/N=c1\\ccc2c3ccc(NC(C)=O)c4c(=O)c(OC(C)=O)cc(c5cc(OC(C)=O)c(O)c1c25)c43", "values": [
      {"measurement": "PKC", "setting": "[1]", "result": 89, "unit": "µM"}
    ]},
    {"smiles": "CCCCCCCCCCCCCCCCCC(=O)Oc1cc2c3cc(OC(=O)CCCCCCCCCCCCCCCCC)c(=O)c4cccc(c5cccc(c1=O)c52)c43", "values": [
      {"measurement": "PKC", "setting": "[5]", "result": "> 40", "unit": "µM"},
      {"measurement": "EC50", "setting": "KB 3-1", "result": 5.57, "unit": "µg/mL"}
    ]},
    {"smiles": "O=c1cc2c3cc(O)c(O)c4cccc(c5cccc(c1=O)c52)c43", "values": [
      {"measurement": "PKC", "setting": "[6]", "result": 14, "unit": "µM"}
    ]},
    {"smiles": "COc1cc(C(=O)Oc2cc3c4cc(OC(=O)c5cc(OC)c(OC)c(OC)c5)c(=O)c5cccc(c6cccc(c2=O)c63)c54)cc(OC)c1OC", "values": [
      {"measurement": "PKC", "setting": "[5]", "result": "> 40", "unit": "µM"}
    ]},
    {"smiles": "O=c1cc(O)c2c3c(O)cc(O)c4c(=O)cc(O)c(c5c(O)cc(O)c1c52)c43", "values": [
      {"measurement": "PKC", "setting": "[1]", "result": "> 218", "unit": "µM"}
    ]},
    {"smiles": "N=c1cc2c3cc(N)c(O)c4cccc(c5cccc(c1=O)c52)c43", "values": [
      {"measurement": "PKC", "setting": "[1]", "result": "> 218", "unit": "µM"}
    ]},
    {"smiles": "COc1cc(C(=O)Oc2cc3c4cc(OC(=O)c5cc(OC)c(O)c(OC)c5)c(=O)c5cccc(c6cccc(c2=O)c63)c54)cc(OC)c1O", "values": [
      {"measurement": "PKC", "setting": "[5]", "result": "> 40", "unit": "µM"}
    ]},
    {"smiles": "N=c1cc2c3cc(N)c(O)c4c(O)ccc(c5ccc(O)c(c1=O)c52)c43", "values": [
      {"measurement": "PKC", "setting": "[1]", "result": 95, "unit": "µM"}
    ]},
    {"smiles": "CC(=O)Oc1cc(O)c2c(=O)cc(OC(C)=O)c3c4c(OC(C)=O)cc(=O)c5c(O)cc(OC(C)=O)c(c1c23)c54", "values": [
      {"measurement": "PKC", "setting": "[1]", "result": "> 218", "unit": "µM"}
    ]},
    {"smiles": "COc1cc(O)c2c(=O)cc(OC)c3c4c(OC)cc(=O)c5c(O)cc(OC)c(c1c23)c54", "values": [
      {"measurement": "PKC", "setting": "[1]", "result": "> 218", "unit": "µM"},
      {"measurement": "EC50", "setting": "Vero [2]", "result": 15, "unit": "µg/mL"},
      {"measurement": "EC50", "setting": "Vero [3]", "result": 3, "unit": "µg/mL"}
    ]},
    {"smiles": "CC(=O)Oc1cc2c3cc(OC(C)=O)c(=O)c4cccc(c5cccc(c1=O)c52)c43", "values": [
      {"measurement": "EC50", "setting": "[4]", "result": 50, "unit": "µg/mL"},
      {"measurement": "PKC", "setting": "[1]", "result": 82, "unit": "µM"},
      {"measurement": "EC50", "setting": "P388", "result": 360, "unit": "µg/mL"},
      {"measurement": "EC50", "setting": "[7]", "result": 680, "unit": "µg/mL"},
      {"measurement": "EC50", "setting": "HCT-8", "result": 560, "unit": "µg/mL"},
      {"measurement": "EC50", "setting": "A549 [8]", "result": 3840, "unit": "µg/mL"},
      {"measurement": "EC50", "setting": "KB 3-1", "result": 0.54, "unit": "µg/mL"}
    ]},
    {"smiles": "O=c1ccc2c3ccc(=O)c4cccc(c5cccc1c52)c43", "values": [
      {"measurement": "EC50", "setting": "[4]", "result": 8.9, "unit": "µg/mL"},
      {"measurement": "PKC", "setting": "[1]", "result": "> 218", "unit": "µM"},
      {"measurement": "EC50", "setting": "P388", "result": 4350, "unit": "µg/mL"},
      {"measurement": "EC50", "setting": "[7]", "result": 5210, "unit": "µg/mL"},
      {"measurement": "ED50", "setting": "A549 [9]", "result": "inactive"}
    ]},
    {"smiles": "COc1c2c3c4c(c(OC)c(=O)c5c(O)cc(OC)c(c6c(OC)cc(O)c(c1=O)c63)c54)[C@@H](C(C)=O)[C@@](C)(O)C2", "note": "(stereo in doubt; 1)", "values": [
      {"measurement": "PKC", "setting": "[6]", "result": 44, "unit": "µM"}
    ]},
    {"smiles": "COc1c2c3c4c(c(OC)c(=O)c5c(O)cc(OC)c(c6c(OC)cc(O)c(c1=O)c63)c54)[C@@H](C(C)=O)[C@@](C)(O)C2", "note": "(stereo in doubt; 2) [HYPOCRELLIN A]", "values": [
      {"measurement": "EC50", "setting": "P388", "result": 390, "unit": "µg/mL"},
      {"measurement": "EC50", "setting": "Vero [2]", "result": 5, "unit": "µg/mL"},
      {"measurement": "EC50", "setting": "Vero [3]", "result": 5, "unit": "µg/mL"}
    ]},
    {"smiles": "CC(=O)Oc1cc2c3cc(OC(C)=O)c(OC(C)=O)c4cccc(c5cccc(c1OC(C)=O)c52)c43", "values": [
      {"measurement": "EC50", "setting": "[4]", "result": 50, "unit": "µg/mL"},
      {"measurement": "PKC", "setting": "[1]", "result": "> 218", "unit": "µM"},
      {"measurement": "EC50", "setting": "P388", "result": 640, "unit": "µg/mL"},
      {"measurement": "EC50", "setting": "[7]", "result": 610, "unit": "µg/mL"},
      {"measurement": "EC50", "setting": "HCT-8", "result": 4160, "unit": "µg/mL"},
      {"measurement": "EC50", "setting": "A549 [8]", "result": 5410, "unit": "µg/mL"}
    ]}
  ]
}
